Assay outcomes from PubChem BioAssay.
Compounds with a hit are over-represented: about 3.7% of the library has one in this group of screens.
KCNK3 block: human KCNK3 channel inhibitors, primary screen, CHO cells, FluxOR thallium flux, B-score | B-score at 10 µM | FluxOR fluorescence; stronger effect = lower value | 340,000 tested, 0.84% active;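 active = B-score under library mean minus 4 SD, starting fluorescence ratio at most library mean plus 5 SD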;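 also: more negative B-score means stronger inhibition of thallium flux through KCNK3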
KCNQ1 inh: inhibitors of human KCNQ1 channel, primary screen, cell-based, thallium flux, high-throughput | CHO-K1 KCNQ1, FluxOR thallium flux fluorescence; stronger effect = higher value | B-score at 10 µM | 310,000 tested, 1.3% active | AID 2642, 2010 | Potassium voltage-gated channel subfamily KQT member 1 (Homo sapiens), P51787;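 active = compounds whose thallium flux B-score, printed positive for inhibition, exceeds three library SD while starting fluorescence stays within three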;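 also: channel opened by potassium depolarization with thallium stimulus after 20 min compound exposure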
KCNK9 block: KCNK9 potassium channel inhibitors, primary screen, HEK293 cells, thallium flux; 310,000 tested, 1.2% active; Potassium channel subfamily K member 9 (Homo sapiens), Q9NPC2; FluxOR thallium flux fluorescence; stronger effect = lower value; B-score at 10 µM;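 active = ratio B-score over 3 SD below the library mean, with starting fluorescence within 5 SD of its mean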;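 also: negative B-score means less thallium flux so channel inhibition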
Target sequence (Q9NPC2 whole entry, looked up): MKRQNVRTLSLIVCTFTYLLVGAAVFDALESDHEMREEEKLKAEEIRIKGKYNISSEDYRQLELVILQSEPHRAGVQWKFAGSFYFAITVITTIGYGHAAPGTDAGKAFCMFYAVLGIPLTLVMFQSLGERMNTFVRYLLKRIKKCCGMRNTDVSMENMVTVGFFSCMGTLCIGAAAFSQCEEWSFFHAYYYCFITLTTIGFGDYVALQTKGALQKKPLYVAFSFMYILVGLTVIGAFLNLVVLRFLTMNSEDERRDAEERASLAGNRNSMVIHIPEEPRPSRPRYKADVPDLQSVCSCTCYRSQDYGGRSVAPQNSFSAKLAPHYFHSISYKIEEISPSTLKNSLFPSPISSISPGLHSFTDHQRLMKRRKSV
Kir21 inh: inhibitors of mouse Kir2.1 inward-rectifier potassium channel; Inward rectifier potassium channel 2 (Mus musculus), P35561; HEK293-Kir2.1, FluxOR thallium flux fluorescence; stronger effect = lower value; B-score at 10 µM; 310,000 tested, 0.85% active; AID 1672, 2009;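 active = fluorescence ratio B-score at or below minus 3 SD of library scores, with starting-brightness B-score within 2 SD, cut at about -4.2 in these data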;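 also: channel flux triggered by added potassium and thallium sulfate stimulus; B-score of peak minus minimum fluorescence over baseline after thallium stimulus; more negative B-score means stronger Kir2.1 block with less thallium influx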
hERG rescue: hERG rescue from dofetilide block, primary screen, cell-based, CHO-hERG, FluxOR thallium flux, dofetilide IC70. 310,000 tested, 0.51% active. dofetilide IC70 present. Voltage-gated inwardly rectifying potassium channel KCNH2 (Homo sapiens), Q12809. activation (rescue from dofetilide block), less the hit threshold, % at 10 µM;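 active = activation above the mean of controls blocked by dofetilide plus 5 SD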;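 also: thallium influx through hERG after potassium depolarization seen as dye fluorescence rise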
KCNQ1 act: potentiators or activators of KCNQ1 channel, primary screen, cell-based, thallium flux, high-throughput. Potassium voltage-gated channel subfamily KQT member 1 (Homo sapiens), P51787. CHO-K1 KCNQ1, thallium flux FluxOR fluorescence; stronger effect = higher value. B-score at 10 µM. 310,000 tested, 0.35% active. AID 2648, 2010;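 active = fluorescence ratio B-score, a plate-corrected score, at least three library SD, with initial intensity B-score within 5 SD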
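Assay system: CHO-K1 cells stably expressing KCNQ1. Medium: assay buffer for compound exposure, DMSO matched across wells. Timing: 37 °C overnight plating, 90-min dark dye load, 20-min compound pretreatment. Signal: kinetic FluxOR fluorescence, 10 s baseline plus 110 s post-stimulus.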
* = called active by the depositor; i = inactive; . = not tested or not shown.

SMILES	KCNK3 block	KCNQ1 inh	KCNK9 block	Kir21 inh	hERG rescue	KCNQ1 act
Oc1ccc(Cl)cc1CNc1cccc2cccnc12	i	i	-7.7*	2	-4	i
CCN1C(=O)N[C@H](c2ccccc2)C(C(C)=O)=C1C	i	i	i	1.3	-3	i
Cc1ccc(CNC(=O)CCC(=O)N2CC(C)Oc3ccc(Cl)cc32)cc1 (centres undefined)	i	i	i	0.59	-10	i
OCCNCc1cccc(OCc2ccc(Cl)cc2)c1	i	i	i	-8.7*	-12	i
O=C(CSc1ncn[nH]1)Nc1ccccc1Sc1ccc(Cl)cc1	i	i	i	-4.7*	-12	i
Cc1ccc(Cn2c(=N)n(CC(=O)c3ccccc3)c3ccccc32)cc1	i	i	i	-8.9*	-30	i
N=c1n(Cc2ccccc2Cl)c2ccccc2n1CC(O)c1ccco1 (centres undefined)	i	i	i	-5.2*	-11	i
Nc1nc(SCc2ccc(Cl)cc2Cl)n[nH]1	i	i	i	1.9	-8	i
C=CCn1c(CSCc2ccc(Cl)cc2)nnc1SCC(=O)NCc1ccccc1	i	i	i	-4.8*	-9	i
COc1cccc(C=Nc2ccc(N3CCOCC3)cc2)c1O	i	i	i	-0.04	0	i
O=C(Nc1ccc(N2CCCC2)c(S(=O)(=O)Nc2cccc(C(F)(F)F)c2)c1)c1cccs1	i	i	-7*	-0.26	-8	i
CC1(C)CC(=O)C=C(c2cccc(O)c2)C1	i	.	.	.	.	.
C=CCn1c(N2CCN(c3ccc(OC)cc3)CC2)nc2c1c(=O)[nH]c(=O)n2C	i	i	i	-2	-6	i
COc1ccc2c(c1)c(CC(=O)OCC(=O)N(C)C)c(C)n2C(=O)c1ccc(Cl)cc1	i	i	i	0.71	-7	i
O=C(NCc1ccc2c(c1)OCO2)c1ccc(CSCc2cccc(Cl)c2)o1	i	i	-7.5*	-0.37	-14	i
Cc1cccc(NCCC(=O)c2ccc([N+](=O)[O-])cc2)c1C	i	i	i	0.03	4.7*	i
CN(C)c1ccc2c3c(cccc13)C(=O)N(c1ccccc1)C2=O	.	i	i	1.4	-12	i
Cc1cc(C)nc(Sc2ccc(/C=C(\C#N)C(=O)Nc3ccccc3)o2)n1	i	i	i	-0.62	2	i
Cc1ccc(NC(=O)Nc2ccccc2F)cc1S(=O)(=O)N1CCOCC1	-10*	.	.	.	.	.
O=C1C2C3C=CC(C4CC34)C2C(=O)N1/N=C/c1ccc(-c2ccc(F)cc2[N+](=O)[O-])o1 (centres undefined)	i	i	i	-0.71	8.1*	i
COc1ccc(S(=O)(=O)N(C)C)cc1NCC(=O)Nc1cccc(C#N)c1	i	i	i	0.8	-7	i
CCN(CC(=O)Nc1ccccc1C(F)(F)F)C(=O)c1cc(-c2ccccc2)nn1-c1ccccc1	i	i	i	-0.44	-16	i
O=C(c1cccc(Br)c1)N1CCN(S(=O)(=O)N2CCCCCC2)CC1	i	i	i	-0.07	-18	i
